Active and inactive are the calls of the source. The calls are words filed in the database; no cut-off is given here.
Key:
[1] = Inhibition of IL-6-induced cell adhesion in human U937 cells assessed as reduction in cell adhesion to HT-29 cells at 1 uM relative to control; type: functional; conditions: U-937
[2] = Inhibition of TNF-alpha-induced cell adhesion in human U937 cells assessed as reduction in cell adhesion to HT-29 cells at 1 uM relative to control; type: functional; conditions: U-937
[3] = test system: Rattus norvegicus; assay: Anti-colitis activity against TNBS-induced rat model of colitis assessed as increase in colon weight at 300 mg/kg, po administered for 5 days and measured on day 5; type: functional, organism-based; conditions: time 5.0 day
Summary of the method: (§1)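 Rat colitis induced by rectal TNBS. Test agents given orally once daily for 5 days. Read-outs are body weight, colon appearance (congestion, adhesion), and colon tissue weight/length. MPO in colon tissue was measured with an MPO assay kit. Groups were compared against mock control and vehicle-treated TNBS animals, with P < 0.05 taken as significant.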

[4] = test system: Rattus norvegicus; assay: Anti-colitis activity against TNBS-induced rat model of colitis assessed as decrease in congestion at 300 mg/kg, po administered for 5 days and measured on day 5; type: functional, organism-based; conditions: time 5.0 day; summary of the method: as §1
[5] = test system: Rattus norvegicus; assay: Anti-colitis activity against TNBS-induced rat model of colitis assessed as increase in body weight at 300 mg/kg, po administered for 5 days and measured on day 5; type: functional, organism-based; conditions: time 5.0 day; summary of the method: as §1
[6] = test system: Rattus norvegicus; assay: Anti-colitis activity against TNBS-induced rat model of colitis assessed as decrease in MPO level in colon at 300 mg/kg, po administered for 5 days and measured on day 5; type: functional, organism-based; conditions: time 5.0 day; summary of the method: as §1
[7] = test system: Rattus norvegicus; assay: Anti-colitis activity against TNBS-induced rat model of colitis assessed as decrease in adhesion at 300 mg/kg, po administered for 5 days and measured on day 5; type: functional, organism-based; conditions: time 5.0 day; summary of the method: as §1
[8] = test system: Rattus norvegicus; assay: Anti-colitis activity against TNBS-induced rat model of colitis assessed as increase in colon length at 300 mg/kg, po administered for 5 days and measured on day 5; type: functional, organism-based; conditions: time 5.0 day; summary of the method: as §1
[9] = Inhibition of TNF-alpha-induced cell adhesion in human U937 cells assessed as reduction in cell adhesion to HT-29 cells at 1000 uM relative to control; type: functional; conditions: U-937
[10] = Inhibition of IL-6-induced cell adhesion in human U937 cells assessed as reduction in cell adhesion to HT-29 cells at 1000 uM relative to control; type: functional; conditions: U-937
[11] = test system: Rattus norvegicus; assay: Anti-colitis activity against TNBS-induced rat model of colitis assessed as decrease in congestion at 1 mg/kg, po administered for 5 days and measured on day 5; type: functional, organism-based; conditions: time 5.0 day; summary of the method: as §1
[12] = test system: Rattus norvegicus; assay: Anti-colitis activity against TNBS-induced rat model of colitis assessed as increase in colon weight at 1 mg/kg, po administered for 5 days and measured on day 5; type: functional, organism-based; conditions: time 5.0 day; summary of the method: as §1
[13] = test system: Rattus norvegicus; assay: Anti-colitis activity against TNBS-induced rat model of colitis assessed as increase in body weight at 1 mg/kg, po administered for 5 days and measured on day 5; conditions: time 5.0 day
[14] = test system: Rattus norvegicus; assay: Anti-colitis activity against TNBS-induced rat model of colitis assessed as decrease in MPO level in colon at 1 mg/kg, po administered for 5 days and measured on day 5; type: functional, organism-based; conditions: time 5.0 day; summary of the method: as §1
[15] = test system: Rattus norvegicus; assay: Anti-colitis activity against TNBS-induced rat model of colitis assessed as increase in body weight at 1 mg/kg, po administered for 5 days and measured on day 5; type: functional, organism-based; conditions: time 5.0 day; summary of the method: as §1
[16] = test system: Rattus norvegicus; assay: Anti-colitis activity against TNBS-induced rat model of colitis assessed as decrease in adhesion at 1 mg/kg, po administered for 5 days and measured on day 5; type: functional, organism-based; conditions: time 5.0 day; summary of the method: as §1
[17] = test system: Rattus norvegicus; assay: Anti-colitis activity against TNBS-induced rat model of colitis assessed as decrease in congestion at 1 to 10 mg/kg, po administered for 5 days and measured on day 5; type: functional, organism-based; conditions: dose 1-10 mg/kg, time 5.0 day; summary of the method: as §1
[18] = test system: Rattus norvegicus; assay: Anti-colitis activity against TNBS-induced rat model of colitis assessed as decrease in adhesion at 1 to 10 mg/kg, po administered for 5 days and measured on day 5; type: functional, organism-based; conditions: dose 1-10 mg/kg, time 5.0 day; summary of the method: as §1
[19] = test system: Rattus norvegicus; assay: Anti-colitis activity against TNBS-induced rat model of colitis assessed as increase in colon length at 1 to 10 mg/kg, po administered for 5 days and measured on day 5; type: functional, organism-based; conditions: dose 1-10 mg/kg, time 5.0 day; summary of the method: as §1
[20] = test system: Rattus norvegicus; assay: Anti-colitis activity against TNBS-induced rat model of colitis assessed as increase in colon weight at 1 to 10 mg/kg, po administered for 5 days and measured on day 5; type: functional, organism-based; conditions: dose 1-10 mg/kg, time 5.0 day; summary of the method: as §1
[21] = test system: Rattus norvegicus; assay: Anti-colitis activity against TNBS-induced rat model of colitis assessed as increase in body weight administered po for 5 days and measured on day 5; type: functional, organism-based; conditions: dose 1-10 mg/kg, time 5.0 day; summary of the method: as §1
[22] = test system: Rattus norvegicus; assay: Anti-colitis activity against TNBS-induced rat model of colitis assessed as decrease in MPO level in colon at 1 to 10 mg/kg, po administered for 5 days and measured on day 5; type: functional, organism-based; conditions: dose 1-10 mg/kg, time 5.0 day; summary of the method: as §1

SMILES | inhibition at 1 µM [1] | inhibition at 1 µM [2] | other results
Cc1nc(NC(=O)CCCCl)c(C)c(C)c1O | 17.8% |  | 
CCCCCCCC(=O)Nc1nc(C)c(O)c(C)c1C | 54.8% | 61.5% | 
Cc1nc(NC(=O)C(C)C)c(C)c(C)c1O | 53.9% | 64.2% | 
Cc1nc(NC(=O)Cc2ccc(F)cc2)c(C)c(C)c1O | 18.1% | 7.2% | 
CCCCCCCCCCCCCCCC(=O)Nc1nc(C)c(O)c(C)c1C | 17.4% | 31.7% | 
O=C(O)c1cc(/N=N/c2ccc(S(=O)(=O)Nc3ccccn3)cc2)ccc1O |  |  | Activity [3]: Active; Activity [4]: Active; Activity [5]: Active; Activity [6]: Active; Activity [7]: Active; Activity [8]: Active
Nc1ccc(O)c(C(=O)O)c1 [MESALAMINE] |  |  | inhibition at 1000 µM [9]: 9.9%; inhibition at 1000 µM [10]: 1.7%
Cc1nc(NC(=O)C(C)(C)C)c(C)c(C)c1O | 21.1% |  | 
Cc1nc(NC(=O)C2CCCCC2)c(C)c(C)c1O | 56.7% |  | 
CC(=O)OCC(=O)Nc1nc(C)c(O)c(C)c1C | 9.7% | 6.8% | 
Cc1nc(NC(=O)Cc2ccccc2)c(C)c(C)c1O | 50.2% | 56.6% | 
Cc1nc(NC(=O)CCc2ccccc2)c(C)c(C)c1O | 69.6% |  | Activity [11]: Active; Activity [12]: Active; Activity [13]: Active; Activity [14]: Active; Activity [15]: Active; Activity [16]: Active
Cc1nc(NC(=O)COc2ccccc2)c(C)c(C)c1O | 11.4% | 10.8% | 
CCCC(=O)Nc1nc(C)c(O)c(C)c1C | 17.5% | 10% | 
C=CCC(=O)Nc1nc(C)c(O)c(C)c1C | 21.3% | 31.9% | 
Cc1nc(NC(=O)CC(C)C)c(C)c(C)c1O | 48% | 52.3% | 
Cc1nc(NC(=O)C(Cl)c2ccccc2)c(C)c(C)c1O (stereo not drawn) | 22.5% | 36.6% | 
Cc1nc(NC(=O)C2CCCC2)c(C)c(C)c1O | 34.8% |  | 
Cc1nc(NC(=O)/C=C/c2ccccc2)c(C)c(C)c1O | 14.2% | 25.2% | 
Cc1nc(NC(=O)C(Cl)Cl)c(C)c(C)c1O | 52.7% |  | 
Cc1ccccc1CCC(=O)Nc1nc(C)c(O)c(C)c1C | 12.9% | 20.2% | 
Cc1nc(NC(=O)CCc2ccccc2Br)c(C)c(C)c1O | 22% | 35.3% | 
Cc1nc(NC(=O)CCc2ccccc2F)c(C)c(C)c1O | 18% | 13.9% | 
C[C@@H]1CCN(C(=O)CC#N)C[C@@H]1N(C)c1ncnc2[nH]ccc12 [TOFACITINIB] | 58.6% | 49.1% | 
Cc1nc(NC(=O)CCc2ccc(Cl)cc2)c(C)c(C)c1O | 20.8% | 30.6% | 
Cc1nc(NC(=O)CCc2ccc(Cl)cc2Cl)c(C)c(C)c1O | 35.9% | 41.5% | 
Cc1nc(NC(=O)Cc2cccc(Br)c2)c(C)c(C)c1O | 9.2% | 6.2% | 
CC(=O)Nc1nc(C)c(O)c(C)c1C | 47.2% | 56% | Activity [17]: Active; Activity [18]: Active; Activity [19]: Active; Activity [20]: Active; Activity [21]: Dose-Dependent Effect; Activity [22]: Active
CCCCCCCCCCCC(=O)Nc1nc(C)c(O)c(C)c1C | 44.3% |  | 
Cc1nc(NC(=O)CC(C)CC(C)(C)C)c(C)c(C)c1O (stereo not drawn) | 46.3% |  | 

— ChEMBL document CHEMBL4819105, “Synthesis and activity of N-(5-hydroxy-3,4,6-trimethylpyridin-2-yl)acetamide analogues as anticolitis agents via dual inhibition of TNF-α- and IL-6-induced cell adhesions” (2021)
